Test results from ChEMBL document CHEMBL1944580, “Synthesis of novel sulfonamide-1,2,4-triazoles, 1,3,4-thiadiazoles and 1,3,4-oxadiazoles, as potential antibacterial and antifungal agents. Biological evaluation and conformational analysis studies” (2012).
≈ marks a conversion by molar mass, not a printed value.

Columns and labels:
[1] = system: Talaromyces funiculosus; test: Antifungal activity against Penicillium funiculosum ATCC 36839 after 72 hrs by serial dilution method; assay type: functional; settings: ATCC 36839, 72 h
In short: (§1)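 Modified microdilution MIC. Spores were washed from malt agar cultures with sterile 0.85% saline containing 0.1% Tween 80 and adjusted to about 1.0 × 10^5 per 100 µl well in malt broth. Compounds were dissolved in DMSO (1 mg/ml). Plates incubated 72 h at 28 °C. MIC is the lowest concentration with no visible growth under a binocular microscope. Bifonazole and ketoconazole were the references.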

[2] = system: Penicillium ochrochloron; test: Antifungal activity against Penicillium ochrochloron ATCC 9112 after 72 hrs by serial dilution method; assay type: functional; settings: ATCC 9112, 72 h; in short: as §1
[3] = system: Trichoderma viride; test: Antifungal activity against Trichoderma viride IAM 5061 after 72 hrs by serial dilution method; assay type: functional; settings: IAM 5061, 72 h; in short: as §1
[4] = system: Aspergillus fumigatus; test: Antifungal activity against Aspergillus fumigatus human isolate after 72 hrs by serial dilution method; assay type: functional; in short: as §1
[5] = system: Aspergillus niger; test: Antifungal activity against Aspergillus niger ATCC 6275 after 72 hrs by serial dilution method; assay type: functional; settings: ATCC 6275, 72 h; in short: as §1
[6] = system: Aspergillus flavus; test: Antifungal activity against Aspergillus flavus ATCC 9643 after 72 hrs by serial dilution method; assay type: functional; settings: ATCC 9643, 72 h; in short: as §1
[7] = system: Aspergillus versicolor; test: Antifungal activity against Aspergillus versicolor ATCC 11730 after 72 hrs by serial dilution method; assay type: functional; settings: ATCC 11730, 72 h; in short: as §1
[8] = system: Fulvia fulva; test: Antifungal activity against Fulvia fulva after 72 hrs by serial dilution method; assay type: functional; in short: as §1
[9] = system: Talaromyces funiculosus; test: Antifungal activity against Penicillium funiculosum ATCC 36839 treated for 72 hrs followed by sub-cultivated for 5 days by serial dilution method; assay type: functional
In short: (§2)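 MFC obtained after the 72 h, 28 °C malt-broth microdilution (spore inoculum about 1.0 × 10^5 per well, compounds from 1 mg/ml DMSO). 2 µl was serially subcultured into 100 µl broth per well and incubated a further 5 days at 28 °C. MFC is the lowest concentration with no visible growth, taken as 99.5% killing of the original inoculum.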

[10] = system: Penicillium ochrochloron; test: Antifungal activity against Penicillium ochrochloron ATCC 9112 treated for 72 hrs followed by sub-cultivated for 5 days by serial dilution method; assay type: functional; in short: as §2
[11] = system: Trichoderma viride; test: Antifungal activity against Trichoderma viride IAM 5061 treated for 72 hrs followed by sub-cultivated for 5 days by serial dilution method; assay type: functional; in short: as §2
[12] = system: Aspergillus fumigatus; test: Antifungal activity against Aspergillus fumigatus human isolate treated for 72 hrs followed by sub-cultivated for 5 days by serial dilution method; assay type: functional; in short: as §2
[13] = system: Aspergillus niger; test: Antifungal activity against Aspergillus niger ATCC 6275 treated for 72 hrs followed by sub-cultivated for 5 days by serial dilution method; assay type: functional; in short: as §2
[14] = system: Aspergillus flavus; test: Antifungal activity against Aspergillus flavus ATCC 9643 treated for 72 hrs followed by sub-cultivated for 5 days by serial dilution method; assay type: functional; in short: as §2
[15] = system: Aspergillus versicolor; test: Antifungal activity against Aspergillus versicolor ATCC 11730 treated for 72 hrs followed by sub-cultivated for 5 days by serial dilution method; assay type: functional; in short: as §2
[16] = system: Fulvia fulva; test: Antifungal activity against Fulvia fulva treated for 72 hrs followed by sub-cultivated for 5 days by serial dilution method; assay type: functional; in short: as §2
[17] = system: Staphylococcus aureus; test: Antibacterial activity against Staphylococcus aureus ATCC 6538 after 24 hrs by micro dilution method; assay type: functional; settings: ATCC 6538, 24 h
In short: (§3)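 Microdilution MIC in 96-well plates. Bacterial suspensions adjusted in sterile saline to 1.0 × 10^5 CFU/ml, giving 1.0 × 10^4 cfu per well in LB broth. Compounds tested at up to 1 mg/ml. Plates incubated 24 h. MIC taken as the lowest concentration with no visible growth under a binocular microscope. OD at 655 nm was also read against a blank and the positive control. Streptomycin and ampicillin were the positive controls.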

[18] = system: Bacillus cereus; test: Antibacterial activity against Bacillus cereus clinical isolate after 24 hrs by micro dilution method; assay type: functional; in short: as §3
[19] = system: Micrococcus flavus; test: Antibacterial activity against Micrococcus flavus ATCC 10240 after 24 hrs by micro dilution method; assay type: functional; settings: ATCC 10240, 24 h; in short: as §3
[20] = system: Listeria monocytogenes; test: Antibacterial activity against Listeria monocytogenes NCTC 7973 after 24 hrs by micro dilution method; assay type: functional; settings: NCTC 7973, 24 h; in short: as §3
[21] = system: Pseudomonas aeruginosa; test: Antibacterial activity against Pseudomonas aeruginosa ATCC 27853 after 24 hrs by micro dilution method; assay type: functional; settings: ATCC 27853, 24 h; in short: as §3
[22] = system: Enterobacter cloacae; test: Antibacterial activity against Enterobacter cloacae human isolate after 24 hrs by micro dilution method; assay type: functional; in short: as §3
[23] = system: Salmonella typhimurium; test: Antibacterial activity against Salmonella Typhimurium ATCC 13311 after 24 hrs by micro dilution method; assay type: functional, Salmonella enterica subsp. enterica serovar Typhimurium; settings: Salmonella enterica, ATCC 13311, 24 h; in short: as §3
[24] = system: Escherichia coli; test: Antibacterial activity against Escherichia coli ATCC 35210 after 24 hrs by micro dilution method; assay type: functional; settings: ATCC 35210, 24 h; in short: as §3
[25] = system: Staphylococcus aureus; test: Antibacterial activity against Staphylococcus aureus ATCC 6538 treated for 24 hrs followed by sub-cultivated for 72 hrs by micro dilution method; assay type: functional
In short: (§4)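 2 µl from each well was serially subcultured into 100 µl fresh broth per well and incubated a further 72 h. MBC is the lowest concentration with no visible growth, taken as 99.5% killing of the original inoculum. Streptomycin and ampicillin were the positive controls.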

[26] = system: Bacillus cereus; test: Antibacterial activity against Bacillus cereus clinical isolate treated for 24 hrs followed by sub-cultivated for 72 hrs by micro dilution method; assay type: functional; in short: as §4
[27] = system: Micrococcus flavus; test: Antibacterial activity against Micrococcus flavus ATCC 10240 treated for 24 hrs followed by sub-cultivated for 72 hrs by micro dilution method; assay type: functional; in short: as §4
[28] = system: Listeria monocytogenes; test: Antibacterial activity against Listeria monocytogenes NCTC 7973 treated for 24 hrs followed by sub-cultivated for 72 hrs by micro dilution method; assay type: functional; in short: as §4
[29] = system: Pseudomonas aeruginosa; test: Antibacterial activity against Pseudomonas aeruginosa ATCC 27853 treated for 24 hrs followed by sub-cultivated for 72 hrs by micro dilution method; assay type: functional; in short: as §4
[30] = system: Enterobacter cloacae; test: Antibacterial activity against Enterobacter cloacae human isolate treated for 24 hrs followed by sub-cultivated for 72 hrs by micro dilution method; assay type: functional; in short: as §4
[31] = system: Salmonella typhimurium; test: Antibacterial activity against Salmonella Typhimurium ATCC 13311 treated for 24 hrs followed by sub-cultivated for 72 hrs by micro dilution method; assay type: functional, Salmonella enterica subsp. enterica serovar Typhimurium; settings: Salmonella enterica; in short: as §4
[32] = system: Escherichia coli; test: Antibacterial activity against Escherichia coli ATCC 35210 treated for 24 hrs followed by sub-cultivated for 72 hrs by micro dilution method; assay type: functional; in short: as §4

Compound | MIC [1] [µM] | MIC [2] [µM] | MIC [3] [µM] | MIC [4] [µM] | MIC [5] [µM] | MIC [6] [µM] | MIC [7] [µM] | MIC [8] [µM] | MFC [9] [µM] | MFC [10] [µM] | MFC [11] [µM] | MFC [12] [µM] | MFC [13] [µM] | MFC [14] [µM] | MFC [15] [µM] | MFC [16] [µM] | other results
c1ccc(-c2ccc(C(c3ccccc3)n3ccnc3)cc2)cc1 (stereo not drawn) [BIFONAZOLE] | 640 (≈ 199 µg/mL) | 480 (≈ 149 µg/mL) | 640 (≈ 199 µg/mL) | 480 (≈ 149 µg/mL) | 480 (≈ 149 µg/mL) | 480 (≈ 149 µg/mL) | 320 (≈ 99.3 µg/mL) | 320 (≈ 99.3 µg/mL) | 800 (≈ 248 µg/mL) | 640 (≈ 199 µg/mL) | 800 (≈ 248 µg/mL) | 640 (≈ 199 µg/mL) | 640 (≈ 199 µg/mL) | 640 (≈ 199 µg/mL) | 640 (≈ 199 µg/mL) | 640 (≈ 199 µg/mL) | –
CC(=O)N1CCN(c2ccc(OCC3COC(Cn4ccnc4)(c4ccc(Cl)cc4Cl)O3)cc2)CC1 (stereo not drawn) [KETOCONAZOLE] | 380 (≈ 202 µg/mL) | 3800 (≈ 2020 µg/mL) | 4750 (≈ 2520 µg/mL) | 380 (≈ 202 µg/mL) | 380 (≈ 202 µg/mL) | 2850 (≈ 1510 µg/mL) | 380 (≈ 202 µg/mL) | 380 (≈ 202 µg/mL) | 950 (≈ 505 µg/mL) | 3800 (≈ 2020 µg/mL) | 5700 (≈ 3030 µg/mL) | 950 (≈ 505 µg/mL) | 950 (≈ 505 µg/mL) | 3800 (≈ 2020 µg/mL) | 950 (≈ 505 µg/mL) | 950 (≈ 505 µg/mL) | –
CN[C@@H]1[C@H](O[C@H]2[C@H](O[C@H]3[C@H](O)[C@@H](O)[C@H](N=C(N)N)[C@@H](O)[C@@H]3N=C(N)N)O[C@@H](C)[C@]2(O)C=O)O[C@@H](CO)[C@H](O)[C@H]1O [STREPTOMYCIN] | – | – | – | – | – | – | – | – | – | – | – | – | – | – | – | – | MIC [17]: 40 µM (≈ 23.3 µg/mL); MIC [18]: 90 µM (≈ 52.3 µg/mL); MIC [19]: 170 µM (≈ 98.9 µg/mL); MIC [20]: 170 µM (≈ 98.9 µg/mL); MIC [21]: 170 µM (≈ 98.9 µg/mL); MIC [22]: 170 µM (≈ 98.9 µg/mL); MIC [23]: 170 µM (≈ 98.9 µg/mL); MIC [24]: 260 µM (≈ 151 µg/mL); MBC [25]: 90 µM (≈ 52.3 µg/mL); MBC [26]: 170 µM (≈ 98.9 µg/mL); MBC [27]: 340 µM (≈ 198 µg/mL); MBC [28]: 340 µM (≈ 198 µg/mL); MBC [29]: 340 µM (≈ 198 µg/mL); MBC [30]: 340 µM (≈ 198 µg/mL); MBC [31]: 340 µM (≈ 198 µg/mL); MBC [32]: 520 µM (≈ 302 µg/mL)
